Experimental data as given in ChEMBL document CHEMBL4673403, “Development of a Hematopoietic Prostaglandin D Synthase-Degradation Inducer” (ACS Med Chem Lett, 2021).
Blank lines part the entries; values can stand above or below the molecule they belong to. Calls of active or inactive are those of the source. The calls are words filed in the database; no cut-off is given here.

Columns and labels:
[1] = target: Baculoviral IAP repeat-containing protein 2/Hematopoietic prostaglandin D synthase (Homo sapiens) (UniProt Q13490+O60760); assay: SNIPER activity at IAP1/HPGDS in human KU812 cells assessed as reduction in HPGDS protein level up to 1000 nM measured after 6 hrs by Western blot analysis; format: cell-based; conditions: KU812 cell line, dose nM <=1000, time 6.0 hrs
[2] = target: T1, Hematopoietic prostaglandin D synthase (Homo sapiens, UniProt O60760); assay: Inhibition of HPGDS in human KU812 cells assessed as reduction in PGD2 level at 10 to 100 nM incubated for 24 hrs followed by A23187 treatment and measured after 30 mins and subsequent compound washout then further incubated for 6 hrs in compound-free medium by ELISA; format: cell-based; conditions: KU812 cell line, dose 10-100 nM, time 1470.0 min
Summary of the method: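 KU812 cells exposed to compounds 24 h, washed four times, kept 6 h compound-free, then stimulated with 5 μM A23187 for 30 min; medium PGD2 measured. Means ± SD, n = 3; two-tailed t test.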

[3] = target: T1, Hematopoietic prostaglandin D synthase; assay: Inhibition of HPGDS in human KU812 cells assessed as reduction in PGD2 level at 10 to 100 nM incubated for 24 hrs followed by A23187 treatment and measured after 30 mins by ELISA; format: cell-based; conditions: KU812 cell line, dose 10-100 nM, time 1470.0 min
Summary of the method: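 After 24 h compound exposure, KU812 cells stimulated with 5 μM A23187 for 30 min with compound still present; PGD2 measured in medium. Means ± SD, n = 3; two-tailed t test.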

[4] = target: T2, Protein cereblon/Hematopoietic prostaglandin D synthase (Homo sapiens) (UniProt O60760+Q96SW2); assay: Induction of CRBN-mediated HPGDS degradation in human KU812 cells at 10 to 100 nM incubated for 24 hrs followed by compound washout and further incubated for 6 hrs in compound-free medium by Western blot analysis; format: cell-based; conditions: KU812 cell line, dose 10-100 nM
Summary of the method: (§1)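 KU812 cells incubated with compounds 24 h, washed four times, then held 6 h in compound-free medium. Western blot H-PGDS/β-actin normalized to vehicle as 100; means ± SD, n = 3; two-tailed t test.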

[5] = target: T1, Hematopoietic prostaglandin D synthase; assay: Inhibition of recombinant human HPGDS expressed in Escherichia coli BL21 (DE3) measured after 3 mins by spectrophotometric analysis
[6] = target: T1, Hematopoietic prostaglandin D synthase; assay: Binding affinity to recombinant human HPGDS expressed in Escherichia coli BL21 (DE3) measured after 1 hr by fluorescence polarization assay
Summary of the method: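 Competitive binding to H-PGDS read by fluorescence polarization with a fluorescence probe.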

[7] = target: T1, Hematopoietic prostaglandin D synthase; assay: Induction of HPGDS degradation in human KU812 cells at 1 uM measured after 6 hrs in presence of pomalidomide by Western blot analysis; format: cell-based; conditions: KU812 cell line
Summary of the method: (§2)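 KU812 cells incubated 6 h with 1 μM degrader or with the ligand mixture (TFC-007 plus pomalidomide, 1 μM each). Western blot H-PGDS/β-actin normalized to vehicle as 100; means ± SD, n = 3; two-tailed t test.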

[8] = target: T1, Hematopoietic prostaglandin D synthase; assay: Inhibition of recombinant human HPGDS using [14C]-PGH2 as substrate preincubated for 1 min in presence of MgCl2 followed by substrate addition and measured after 45 mins by radioactive imaging analysis
[9] = target: T1, Hematopoietic prostaglandin D synthase; assay: Inhibition of recombinant human HPGDS
[10] = target: T1, Hematopoietic prostaglandin D synthase; assay: Induction of HPGDS degradation in human KU812 cells at 1 uM measured after 6 hrs in presence of TFC-007 by Western blot analysis; format: cell-based; conditions: KU812 cell line; summary of the method: as §2
[11] = Solubility of the compound; format: physicochemical
[12] = target: T2, Protein cereblon/Hematopoietic prostaglandin D synthase (Homo sapiens); assay: Protac activity at CRBN/HPGDS in human KU812 cells assessed as induction of HPGDS degradation at 10 to 100 nM incubated for 24 hrs followed by compound washout and further incubated for 6 hrs in compound-free medium by Western blot analysis; format: cell-based; conditions: KU812 cell line, dose 10-100 nM; summary of the method: as §1
[13] = target: T2, Protein cereblon/Hematopoietic prostaglandin D synthase (Homo sapiens); assay: Protac activity at CRBN/HPGDS in human KU812 cells assessed as induction of HPGDS degradation at 100 nM measured after 6 hrs in presence of ubiquitin-activating enzyme inhibitor MLN7243 by Western blot analysis; format: cell-based; conditions: KU812 cell line
Summary of the method: (§3)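 KU812 cells given 100 nM degrader with or without 10 μM MG132 or 10 μM MLN7243 for 6 h. Western blot H-PGDS/β-actin normalized to vehicle as 100; means ± SD, n = 3.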

[14] = target: T2, Protein cereblon/Hematopoietic prostaglandin D synthase (Homo sapiens); assay: Protac activity at CRBN/HPGDS in human KU812 cells assessed as induction of HPGDS degradation at 100 nM measured after 6 hrs in presence of proteasome inhibitor MG132 by Western blot analysis; format: cell-based; conditions: KU812 cell line; summary of the method: as §3
[15] = target: T2, Protein cereblon/Hematopoietic prostaglandin D synthase (Homo sapiens); assay: Competitive binding affinity to HPGDS in human KU812 cells assessed as induction of CRBN-mediated degradation of HPGDS at 100 nM after 6 hrs in presence of excess pomalidomide by Western blot analysis; format: cell-based; conditions: KU812 cell line
Summary of the method: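 KU812 cells given 100 nM degrader and/or 10 μM pomalidomide for 6 h. Western blot H-PGDS/β-actin normalized to vehicle as 100; means ± SD, n = 3.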

[16] = target: T2, Protein cereblon/Hematopoietic prostaglandin D synthase (Homo sapiens); assay: Protac activity at CRBN/HPGDS in human KU812 cells assessed as induction of HPGDS degradation at 1 uM measured after 6 hrs by Western blot analysis; format: cell-based; conditions: KU812 cell line; summary of the method: as §2
[17] = tested on: KU812; assay: Effect on HPGDS mRNA expression in human KU812 cells up to 1000 nM measured after 6 hrs by SYBR green based qRT-PCR analysis; format: functional, cell-based; conditions: dose nM <=1000, time 6.0 hrs
Summary of the method: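 KU812 cells treated with the indicated concentrations for 6 h. H-PGDS mRNA expressed relative to vehicle, set to 1; means ± SD, n = 3; two-tailed Student's t test versus vehicle.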

[18] = target: Protein cereblon/G2/mitotic-specific cyclin-B1 (Homo sapiens) (UniProt P14635+Q96SW2); assay: Protac activity at CRBN/Cyclin B1 in human KU812 cells assessed as decrease in cyclin B1 protein level by measuring protein turnover at 100 nM measured within 6 hrs in presence of protein synthesis inhibitor cycloheximide by Western blot analysis; format: cell-based; conditions: KU812 cell line
Summary of the method: (§4)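 KU812 cells given 10 μg/mL cycloheximide with or without 100 nM degrader for the indicated periods. H-PGDS/β-actin and cyclin B1/β-actin ratios by Western blot, normalized to time 0 control as 100; means ± SD, n = 3.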

[19] = target: T2, Protein cereblon/Hematopoietic prostaglandin D synthase (Homo sapiens); assay: Protac activity at CRBN/HPGDS in human KU812 cells assessed as decrease in HPGDS protein level by measuring protein turnover at 100 nM measured within 6 hrs in presence of protein synthesis inhibitor cycloheximide by Western blot analysis; format: cell-based; conditions: KU812 cell line; summary of the method: as §4
[20] = target: T2, Protein cereblon/Hematopoietic prostaglandin D synthase (Homo sapiens); assay: Protac activity at CRBN/HPGDS in human MEG01s cells assessed as reduction in HPGDS protein level up to 1000 nM measured after 6 hrs by Western blot analysis; format: cell-based; conditions: dose nM <=1000, time 6.0 hrs
[21] = target: T2, Protein cereblon/Hematopoietic prostaglandin D synthase (Homo sapiens); assay: Protac activity at CRBN/HPGDS in human KU812 cells assessed as reduction in HPGDS protein level at >=10 nM measured after 3 hrs by Western blot analysis; format: cell-based; conditions: KU812 cell line, dose nM >=10, time 3.0 hrs
Summary of the method: (§5)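 KU812 cells exposed to graded concentrations for 3, 6 or 24 h. Western blot; H-PGDS/β-actin ratio normalized to vehicle control as 100; means ± SD, n = 3.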

[22] = target: T2, Protein cereblon/Hematopoietic prostaglandin D synthase (Homo sapiens); assay: Protac activity at CRBN/HPGDS in human KU812 cells assessed as reduction in HPGDS protein level at 100 to 1000 nM measured after 3 hrs by Western blot analysis; format: cell-based; conditions: KU812 cell line, dose 100-1000 nM; summary of the method: as §5
[23] = target: T2, Protein cereblon/Hematopoietic prostaglandin D synthase (Homo sapiens); assay: Protac activity at CRBN/HPGDS in human KU812 cells assessed as reduction in HPGDS protein level at >=10 nM measured after 6 to 24 hrs by Western blot analysis; format: cell-based; conditions: KU812 cell line, dose nM >=10, time 6-24 hrs; summary of the method: as §5
[24] = Protac activity at CRBN/AKR1B1 in human KU812 cells assessed as reduction in AKR1B1 protein level up to 1000 nM measured after 24 hrs by Western blot analysis; conditions: KU812 cell line, dose nM <=1000, time 24.0 hrs
[25] = tested on: Protein cereblon/Prostaglandin E synthase (Homo sapiens); assay: Protac activity at CRBN/MPGES-1 in human KU812 cells assessed as reduction in MPGES-1 protein level up to 1000 nM measured after 24 hrs by Western blot analysis; conditions: KU812 cell line, dose nM <=1000, time 24.0 hrs

SMILES: CN[C@@H](C)C(=O)N[C@H](C(=O)N1CCC[C@H]1c1nc(C(=O)c2cccc(OCCOCCOCC(=O)N3CCN(C(=O)C4CCN(c5ccc(NC(=O)c6cnc(Oc7ccccc7)nc6)cc5)CC4)CC3)c2)cs1)C1CCCCC1
Activity [1]: inactive

SMILES: O=C(Nc1ccc(N2CCC(C(=O)N3CCOCC3)CC2)cc1)c1cnc(Oc2ccccc2)nc1
inhibition [2]: inactive
inhibition [3]: Active
Activity [4]: inactive
IC50 [5]: 71 nM
IC50 [6]: 320 nM
Activity [7]: inactive
IC50 [8]: 71 nM

SMILES: CON(C)C(=O)c1[nH]c(C)c(-c2nc3cc(C(=O)c4ccccc4)ccc3[nH]2)c1C
IC50 [9]: 23 nM

SMILES: CN1C(=O)CCC(N2C(=O)c3cccc(NCCOCCOCCOCCOCCOCCC(=O)N4CCN(C(=O)C5CCN(c6ccc(NC(=O)c7cnc(Oc8ccccc8)nc7)cc6)CC5)CC4)c3C2=O)C1=O (stereo not given)
inhibition [2]: inactive
solubility [11]: Soluble
inhibition [3]: Active
Activity [12]: inactive
IC50 [5]: 320 nM
IC50 [6]: 320 nM

More lines, main results first:

Activity [10]: inactive
SMILES: Nc1cccc2c1C(=O)N(C1CCC(=O)NC1=O)C2=O (stereo not given)

inhibition [2]: Active
solubility [11]: Soluble
inhibition [3]: Active
Activity [12]: Active
IC50 [5]: 266 nM
IC50 [6]: 320 nM
Activity [13]: inactive
Activity [14]: inactive
Activity [15]: inactive
Activity [16]: Active
Activity [18]: inactive
Activity [19]: Active
Activity [20]: Active
Activity [21]: Active
Activity [22]: Active
Activity [23]: Active
Activity [24]: inactive
Activity [25]: inactive
SMILES: O=C1CCC(N2C(=O)c3cccc(NCCOCCOCCOCCOCCOCCC(=O)N4CCN(C(=O)C5CCN(c6ccc(NC(=O)c7cnc(Oc8ccccc8)nc7)cc6)CC5)CC4)c3C2=O)C(=O)N1 (stereo not given)
Activity [17]: inactive
